This note sets out measurements from ChEMBL document CHEMBL4390662, “Design, synthesis and biological evaluation of novel α-acyloxy carboxamides via Passerini reaction as caspase 3/7 activators” (Eur J Med Chem, 2019).

Series [1] is described as follows: Selectivity index, ratio of IC50 for human WI38 cells to IC50 for mouse NFS60 cells. The method, boiled down: (§1)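 SI calculated as IC50 on normal Wi-38 fibroblasts divided by IC50 on the cancer cell line. Both came from 72 h MTT assays.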
Series [2] relates to NFS-60. The series can be described thus: Cytotoxicity against mouse NFS60 cells assessed as cell growth inhibition incubated for 72 hrs by MTT assay. The class given is functional, cell-based. To be noted: NFS-60, 72 h. The procedure, abridged: (§2)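 Cells grown in RPMI-1640 with 10% FBS and seeded at 5×10^3 per well. After 24 h, serial concentrations given for 72 h at 37°C, 5% CO2. Then 5 mg/mL MTT stock added for 3 h, formazan dissolved in DMSO, A570 read. IC50 calculated from the curves.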
A general note: Formazan colour is commonly taken as a measure of viable cells.

Series [3] has as its system Pseudomonas aeruginosa. Description: Antimicrobial activity against Pseudomonas aeruginosa ATCC 27853 incubated for 24 hrs by agar well diffusion assay. The class given is functional. The procedure, abridged:
(§3)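 Nutrient agar spread with 100 µL inoculum: bacteria at 1×10^8 CFU/mL, fungi at 1×10^6 CFU/mL. 10 mm wells loaded with 100 µL of compound in DMSO (final 1 mg/mL). Bacteria incubated 24 h at 37 °C, fungi 48 h at 28 °C. Inhibition zones measured in mm. Ciprofloxacin and fluconazole standards at 1 mg/mL, DMSO negative control.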
(In agar diffusion tests the substance spreads into inoculated agar from a disc or well.)

In series [4] the test system is Candida albicans. The series can be described thus: Antimicrobial activity against Candida albicans ATCC 90028 incubated for 48 hrs by agar well diffusion assay. It counts as functional. The method, boiled down: as §3
The test system of series [5] is HepG2. Description: Cytotoxicity against human HepG2 cells assessed as cell growth inhibition incubated for 72 hrs by MTT assay. The note with it: HepG2, 72 h. The class given is functional, cell-based. The procedure, abridged: as §2
Series [6] deals with Enterococcus faecalis. The series can be described thus: Antimicrobial activity against Enterococcus faecalis ATCC 29212 incubated for 24 hrs by agar well diffusion assay. The class given is functional. The procedure, abridged:
as §3

Series [7] relates to MCF7. The series can be described thus: Cytotoxicity against human MCF7 cells assessed as cell growth inhibition incubated for 72 hrs by MTT assay. It counts as functional, cell-based. To be noted: MCF7, 72 h. The method, boiled down:
as §2

Series [8] relates to Escherichia coli. Description: Antimicrobial activity against Escherichia coli ATCC 25922 incubated for 24 hrs by agar well diffusion assay. The class given is functional. The method, boiled down:
as §3

For series [9], the system named is MCF7. Description: Potency index, ratio of doxorubicin IC50 to test compound IC50 against human MCF7 cells. It counts as functional.
Series [10] has as its system Staphylococcus aureus. Description: Antimicrobial activity against Staphylococcus aureus ATCC 25923 incubated for 24 hrs by agar well diffusion assay. It counts as functional. The procedure, abridged: as §3
Series [11] is described as follows: Selectivity index, ratio of IC50 for human WI38 cells to IC50 for human MCF7 cells. The class given is toxicity. To be noted: WI38 cells versus MCF7 cells, read-out: Ratio IC50. The procedure, abridged: as §1
In series [12] the test system is WI-38. The series can be described thus: Cytotoxicity against human WI38 cells assessed as cell growth inhibition incubated for 72 hrs by MTT assay. The class given is cell-based. To be noted: for IC50: Homo sapiens, WI-38, 72 h; for EC100: human, wi-38, 72 h. The procedure, abridged:
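Wi-38 fibroblasts grown in DMEM with 10% FBS and seeded at 5×10^3 per well. Attachment 24 h, then serial concentrations for 72 h at 37°C, 5% CO2. MTT stock (5 mg/mL) added for 3 h at 37°C, DMSO solubilization, absorbance at 570 nm. IC50 estimated.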

Series [13] is described as follows: Selectivity index, ratio of IC50 for human WI38 cells to IC50 for human HepG2 cells. It counts as toxicity. To be noted: WI38 cells versus HepG2 cells, read-out: Ratio IC50. The procedure, abridged:
as §1

Series [14] has as its system Candida albicans. The series can be described thus: Antimicrobial activity against Candida albicans ATCC 90028 incubated for 24 hrs by microdilution assay. The class given is functional. The procedure, abridged: (§4)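 Two-fold serial dilutions of test solutions made in Mueller Hinton broth and inoculated. Incubated at 37°C for 24 h. MIC taken as the lowest concentration with no growth. Ciprofloxacin is the antibacterial reference, fluconazole the antifungal one, and DMSO the blank.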

The subject of series [15] is Staphylococcus aureus. The series can be described thus: Antimicrobial activity against Staphylococcus aureus ATCC 25923 incubated for 24 hrs by microdilution assay. The class given is functional. The procedure, abridged:
as §4
A general note: Broth dilution looks for growth in wells or tubes with falling amounts of substance.

The subject of series [16] is Escherichia coli. Description: Antimicrobial activity against Escherichia coli ATCC 25922 incubated for 24 hrs by microdilution assay. The class given is functional. To be noted: ATCC 25922, 24 h. The method, boiled down: as §4

Each structure is given as a SMILES string. Converted amounts (≈) assume the structure as drawn. The source made the active and inactive calls.

As usually defined, the IC50 is the concentration needed to halve the response being measured. On to `Cc1ccc(C(=O)OC2(C(=O)Nc3ccc([N+](=O)[O-])cc3)CCCCC2)cc1`, for which the “Ratio IC50” value in [1] was 0.704; in series [9], 2 - 4. In addition, the IC50 came to 45.4 nM in [2], 61.2 nM in series [5], 9.8 nM in [7] and 32 nM in series [12]. The “diameter of the inhibition zone (DIZ)” value in [3], in [4], in [6], in series [8] and in series [10] was “inactive” each time. Moreover, the results for the selectivity ratio in series [11] and in [13] were 3.27 and 0.522, respectively. Besides, the EC100 in series [12] worked out at 0.0064 µM.
What is called MIC is the smallest concentration in the dilution series that meets the test's criterion for growth inhibition. For the molecule `O=C(OC1(C(=O)Nc2ccc([N+](=O)[O-])cc2)CCCCC1)c1ccccc1[N+](=O)[O-]`, in series [1], the “Ratio IC50” value is 1.84. Besides, the MIC entry in [14] and in series [15] was “inactive” each time. Moreover, the IC50 is 18.8 nM in series [2], 44 nM in series [5], 14.7 nM in [7] and 34.6 nM in series [12]. The “diameter of the inhibition zone (DIZ)” value is on record as 14 mm in series [3] and 12 mm in series [8]. Moreover, the “diameter of the inhibition zone (DIZ)” value in [4], in [6] and in series [10] was “inactive” in each case. The selectivity ratio in series [11] is 2.35; in [13] it was 0.786. Also, the EC100 in [12] turned out to be 0.0067 µM. The same molecule displayed an MIC in [16] of 2480 µM (≈ 1020 µg/mL).
For `COC1(Nc2ccc([N+](=O)[O-])cc2)C(=O)c2ccccc2C1=O`, the “Ratio IC50” value in series [1] was found to be 1.637. For the same molecule, the MIC entry in series [14] and in series [15] was “inactive” throughout. Besides, the concentration for half-maximal inhibition (IC50) in series [2] worked out at 32.8 nM; in series [5], 36 nM; in series [7], 25.4 nM; in [12], 53.7 nM. In addition, the “diameter of the inhibition zone (DIZ)” value in series [3] and in series [8] was 14 mm in each case. Moreover, the “diameter of the inhibition zone (DIZ)” value in series [4], in series [6] and in series [10] was “inactive” each time. Moreover, the figures for the selectivity ratio in series [11] and in series [13] were 2.11 and 1.49, respectively. Besides, the EC100 in [12] was 0.043 µM. The same molecule had an MIC in [16] of 3280 µM (≈ 1020 µg/mL).
